Reference: ChEMBL document CHEMBL4351015, “Design, synthesis and biological evaluation of 3-(imidazo[1,2-a]pyrazin-3-ylethynyl)-2-methylbenzamides as potent and selective pan-tropomyosin receptor kinase (TRK) inhibitors” (Eur J Med Chem, 2019)
Activity calls are given as the source filed them. The rule behind the calls is not given here.

Key:
[1] = target: High affinity nerve growth factor receptor (Homo sapiens, UniProt P04629); assay: Inhibition of recombinant human His-tagged TrkA catalytic domain (441 to 796 residues) expressed in baculovirus expression system using tyr 01 as substrate incubated for 1 hr by Z'-Lyte assay
Sequence of High affinity nerve growth factor receptor (P04629 whole entry, the tested form may be a part): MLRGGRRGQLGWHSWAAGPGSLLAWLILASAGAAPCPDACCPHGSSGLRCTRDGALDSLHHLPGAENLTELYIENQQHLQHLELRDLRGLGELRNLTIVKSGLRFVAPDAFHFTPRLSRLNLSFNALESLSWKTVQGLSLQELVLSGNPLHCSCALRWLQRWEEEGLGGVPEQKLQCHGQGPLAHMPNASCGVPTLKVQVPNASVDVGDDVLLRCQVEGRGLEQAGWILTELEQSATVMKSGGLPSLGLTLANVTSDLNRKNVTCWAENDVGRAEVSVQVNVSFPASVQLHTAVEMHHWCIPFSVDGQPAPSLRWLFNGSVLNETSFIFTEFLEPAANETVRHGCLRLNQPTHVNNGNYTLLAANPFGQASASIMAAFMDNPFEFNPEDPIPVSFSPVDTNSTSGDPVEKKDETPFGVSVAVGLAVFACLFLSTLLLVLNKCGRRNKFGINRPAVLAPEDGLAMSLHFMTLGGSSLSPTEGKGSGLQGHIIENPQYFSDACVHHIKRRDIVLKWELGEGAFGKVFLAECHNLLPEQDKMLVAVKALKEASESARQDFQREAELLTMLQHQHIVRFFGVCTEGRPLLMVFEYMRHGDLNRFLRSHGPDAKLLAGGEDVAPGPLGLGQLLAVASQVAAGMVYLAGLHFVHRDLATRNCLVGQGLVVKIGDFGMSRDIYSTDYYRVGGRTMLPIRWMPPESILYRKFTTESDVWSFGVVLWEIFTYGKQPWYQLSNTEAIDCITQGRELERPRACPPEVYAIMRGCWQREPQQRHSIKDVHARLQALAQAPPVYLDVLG

[2] = target: BDNF/NT-3 growth factors receptor (Homo sapiens, UniProt Q16620); assay: Inhibition of recombinant human His-tagged TrkB catalytic domain (526 to 838 residues) expressed in baculovirus expression system using tyr 01 as substrate incubated for 1 hr by Z'-Lyte assay
Sequence of BDNF/NT-3 growth factors receptor (Q16620 whole entry, the tested form may be a part): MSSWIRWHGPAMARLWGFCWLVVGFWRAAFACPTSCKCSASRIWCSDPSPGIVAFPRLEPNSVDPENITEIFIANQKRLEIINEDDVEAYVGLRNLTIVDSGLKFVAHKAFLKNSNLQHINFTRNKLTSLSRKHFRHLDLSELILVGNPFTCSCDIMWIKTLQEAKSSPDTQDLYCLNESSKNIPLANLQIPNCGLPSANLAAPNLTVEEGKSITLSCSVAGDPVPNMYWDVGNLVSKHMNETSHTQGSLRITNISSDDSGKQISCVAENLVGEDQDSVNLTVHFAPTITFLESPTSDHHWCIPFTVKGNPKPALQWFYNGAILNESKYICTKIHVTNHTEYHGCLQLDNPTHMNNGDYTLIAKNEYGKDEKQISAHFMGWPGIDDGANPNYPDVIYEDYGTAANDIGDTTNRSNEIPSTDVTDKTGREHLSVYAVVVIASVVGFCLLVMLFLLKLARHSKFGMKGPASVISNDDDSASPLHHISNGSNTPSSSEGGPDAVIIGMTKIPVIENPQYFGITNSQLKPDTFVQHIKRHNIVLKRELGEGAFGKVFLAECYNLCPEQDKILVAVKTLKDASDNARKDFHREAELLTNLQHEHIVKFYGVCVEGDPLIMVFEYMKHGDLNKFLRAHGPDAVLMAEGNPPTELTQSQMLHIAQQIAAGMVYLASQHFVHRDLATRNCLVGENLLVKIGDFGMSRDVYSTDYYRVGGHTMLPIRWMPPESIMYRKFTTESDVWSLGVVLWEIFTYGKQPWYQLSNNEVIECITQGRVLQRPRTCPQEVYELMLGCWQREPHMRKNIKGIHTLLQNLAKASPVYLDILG

[3] = target: Tyrosine-protein kinase ABL1 (Homo sapiens, UniProt P00519); assay: Inhibition of recombinant full length human His-tagged ABL1 expressed in baculovirus infected insect cells using tyr 02 as substrate incubated for 2 hr by Z'-Lyte assay
Sequence of Tyrosine-protein kinase ABL1 (P00519 whole entry): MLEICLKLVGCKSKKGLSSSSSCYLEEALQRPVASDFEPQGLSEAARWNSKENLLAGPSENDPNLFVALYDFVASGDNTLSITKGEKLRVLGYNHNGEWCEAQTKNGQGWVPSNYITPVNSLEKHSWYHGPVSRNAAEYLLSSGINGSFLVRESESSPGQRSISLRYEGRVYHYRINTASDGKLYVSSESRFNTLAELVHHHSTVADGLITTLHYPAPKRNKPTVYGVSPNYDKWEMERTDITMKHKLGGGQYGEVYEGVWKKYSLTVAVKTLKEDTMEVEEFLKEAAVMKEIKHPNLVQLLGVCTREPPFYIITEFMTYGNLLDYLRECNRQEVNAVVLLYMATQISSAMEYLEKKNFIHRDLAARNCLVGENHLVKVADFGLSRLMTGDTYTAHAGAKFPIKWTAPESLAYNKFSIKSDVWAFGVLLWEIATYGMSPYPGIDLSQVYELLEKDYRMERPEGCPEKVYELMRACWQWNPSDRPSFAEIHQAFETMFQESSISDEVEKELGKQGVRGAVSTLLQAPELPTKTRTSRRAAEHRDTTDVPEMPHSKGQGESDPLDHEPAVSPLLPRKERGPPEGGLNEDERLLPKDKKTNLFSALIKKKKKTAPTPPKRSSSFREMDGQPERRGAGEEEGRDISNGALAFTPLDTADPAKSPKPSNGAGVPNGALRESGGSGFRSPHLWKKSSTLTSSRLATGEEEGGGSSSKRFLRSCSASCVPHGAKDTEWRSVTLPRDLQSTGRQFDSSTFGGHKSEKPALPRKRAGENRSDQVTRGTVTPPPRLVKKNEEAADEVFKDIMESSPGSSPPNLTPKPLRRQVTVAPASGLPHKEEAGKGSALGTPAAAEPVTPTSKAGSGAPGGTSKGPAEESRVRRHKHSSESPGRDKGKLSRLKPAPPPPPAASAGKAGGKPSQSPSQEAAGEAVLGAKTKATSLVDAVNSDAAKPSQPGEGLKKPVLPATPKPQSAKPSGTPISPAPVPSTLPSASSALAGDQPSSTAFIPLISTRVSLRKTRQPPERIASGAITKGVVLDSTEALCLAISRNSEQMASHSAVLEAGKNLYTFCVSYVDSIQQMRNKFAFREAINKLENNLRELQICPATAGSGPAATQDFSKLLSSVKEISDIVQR

SH-SY5Y [4] = assay: Neurotoxicity in human SH-SY5Y cells assessed as reduction in cell viability incubated for 72 hrs by CCK8 assay; type: toxicity, cell-based
SH-SY5Y [5] = assay: Antiproliferative activity against human SH-SY5Y cells transfected with TrkB (unknown origin) assessed as reduction in cell viability incubated for 72 hrs by CCK8 assay; type: functional, cell-based
Summary of the method: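 SH-SY5Y-TrkB cells (SH-SY5Y stably transfected with pRP-TrkB, kept under 0.5 µg/ml puromycin in 1:1 MEM/F-12 with 10% FBS) seeded at 1500-3000/well, left overnight. Compounds 0.000457–3 µM were then added with or without BDNF 10 ng/ml for 72 h. Read-out by CCK8. IC50 came from concentration-response curve fitting, reported as mean ± SD from at least three independent experiments.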

Row | Compound | IC50 [1] | IC50 [2] | IC50 [3] | Activity (SH-SY5Y [4]) | Activity (SH-SY5Y [5])
1 | CN1CCN(Cc2cc(NC(=O)c3cccc(C#Cc4cnc5cnccn45)c3Cl)cc(C(F)(F)F)c2)CC1 | 227 nM | 254 nM | > 1000 nM |  | 
2 | Cc1c(C#Cc2cnc3cnc(-c4ccc(N)cc4)cn23)cccc1C(=O)Nc1cc(CN2CCN(C)CC2)cc(-c2ccccc2)c1 | 7.34 nM | 24.2 nM | > 1000 nM |  | 
3 | O=C(Nc1cnn2ccc(N3CCC[C@@H]3c3cc(F)ccc3F)nc12)N1CC[C@H](O)C1 [LAROTRECTINIB] |  |  | > 1000 nM | Non-Toxic | Active
4 | CCc1cc(CN2CCN(C)CC2)cc(NC(=O)c2cccc(C#Cc3cnc4cnc(-c5ccc(N)cc5)cn34)c2C)c1 | 3.56 nM | 9.3 nM | > 1000 nM |  | 
5 | Cc1c(C#Cc2cnc3cnc(-c4ccncc4)cn23)cccc1C(=O)Nc1cc(CN2CCN(C)CC2)cc(C(F)(F)F)c1 | 28.8 nM | 43.5 nM | > 1000 nM |  | 

Further lines, with some results ahead:

Row | IC50 [1] | IC50 [2] | IC50 [3] | Compound | Activity (SH-SY5Y [4]) | Activity (SH-SY5Y [5])
6 | 6.4 nM | 15.6 nM | > 1000 nM | Cc1c(C#Cc2cnc3cnc(-c4ccc(N)cc4)cn23)cccc1C(=O)Nc1cc(CN2CCN(C)CC2)cc(C(C)(C)C)c1 |  | 
7 | 186 nM | 315 nM | > 1000 nM | CCc1c(C#Cc2cnc3cnccn23)cccc1C(=O)Nc1cc(CN2CCN(C)CC2)cc(C(F)(F)F)c1 |  | 
8 | 7.75 nM | 13.1 nM | > 1000 nM | Cc1c(C#Cc2cnc3cnc(-c4ccc(N)cc4)cn23)cccc1C(=O)Nc1cc(CN2CCN(C)CC2)cc(C(F)(F)F)c1 |  | 
9 | > 1000 nM | > 1000 nM | > 1000 nM | Cc1ccc(C#Cc2cnc3cnccn23)cc1C(=O)Nc1cc(CN2CCN(C)CC2)cc(C(F)(F)F)c1 |  | 
